# RGS4 act: potentiators or activators of RGS4; HEK293 M3R/inducible RGS4, carbachol calcium flux Fluo4; active compounds read low; B-score at 10 µM; 310,000 compounds, 0.92% hits; AID 463111;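 active means B-score of the integrated calcium signal more than 4 SD below the library mean, with starting fluorescence not abnormally high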;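 further: negative B-score means reduced calcium response which marks RGS4 activation or potentiation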
#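 test system = M3R-expressing HEK293 line, RGS4 induced by doxycycline | probe or stimulus = carbachol at ECmax as muscarinic agonist stimulus | timing = dye loading 30 min 37 °C, buffer rest 30 min RT | signal = calcium dye Fluo4 fluorescence | evaluation = B score from integrated fluorescence ratio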
# MrgX1 PAM: human MrgX1 positive allosteric modulation, primary screen | 310,000 compounds, 0.63% hits | MrgX1-HEK293, Fluo-4 calcium flux, FDSS; active compounds read high | B-score at 10 µM | Q96LB2 | AID 588675;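 active means plate-corrected calcium response at least 3 library SD above typical, normal starting fluorescence, not activating the receptor alone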;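 further: compound read alongside a low EC10 to EC30 dose of BAM8-22 agonist; peak minus trough fluorescence over baseline measured at the second addition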
# MrgX1 antag: human MrgX1 receptor antagonism, primary screen; Q96LB2; MRGX1-HEK293 calcium flux, Fluo-4, BAM8-22 antagonism; active compounds read low; AID 588676; 310,000 compounds, 1.3% hits; B-score at 10 µM;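 active means calcium-response B-score plate-corrected more than 3 library SD below zero, starting fluorescence within 5 deviations, no agonist response on first addition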;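 further: peak minus trough fluorescence over baseline after final BAM8-22 challenge near maximal dose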
# RGS4 block: human RGS4 inhibition. B-score at 10 µM. AID 463165. HEK293 M3R/RGS4 inducible, Fluo-4 calcium flux; active compounds read high; triggered by carbachol at its EC20. 310,000 compounds, 0.45% hits. P49798;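 active means B-score, a plate-corrected calcium signal, over three deviations above library mean, with baseline fluorescence within five deviations of library mean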;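 further: RGS4 expression induced by doxycycline in cells with stable M3 receptor; B-score is computed from the integrated fluorescence ratio over baseline after carbachol; higher B-score means a larger calcium signal and so more RGS4 inhibition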
# Target sequence (P49798 whole entry, looked up): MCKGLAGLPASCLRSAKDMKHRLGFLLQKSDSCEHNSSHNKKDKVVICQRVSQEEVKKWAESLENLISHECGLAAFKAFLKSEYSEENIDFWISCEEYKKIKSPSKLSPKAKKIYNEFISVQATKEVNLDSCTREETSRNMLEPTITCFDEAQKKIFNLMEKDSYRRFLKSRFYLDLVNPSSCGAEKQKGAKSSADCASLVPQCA
# MrgX1 agonist: activates human MrgX1 receptor signaling; MrgX1-HEK293 cells, Fluo-4 calcium fluorescence, agonist mode; active compounds read high; B-score at 10 µM; 310,000 compounds, 0.44% hits; AID 588627;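 active means calcium response B-score plate-corrected fluorescence ratio at least 3 library SD, with starting fluorescence B-score inside 5 SD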
#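 Material: HEK293 cells stably expressing human MrgX1 receptor | Quantity: 15,000 cells per well | Times: Cells plated overnight, dye loaded 0.5 h 37 °C, 0.5 h room temperature | Measured by: Kinetic Fluo-4 NW fluorescence of intracellular calcium | Control set: Positive and negative controls per plate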
# MrgX1 ant reconf: reconfirmed antagonist of human MrgX1 receptor signaling | shares compounds with MrgX1 antag | MrgX1-HEK293, BAM8-22 calcium flux, Fluo-4; active compounds read low | remaining BAM8-22 calcium response % of control (active compounds read low), % at 10 µM | 2,300 compounds, 19% hits;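 active means remaining agonist calcium response no higher than 100% minus 3 SD of agonist-only control wells, with starting fluorescence near control levels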;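 further: agonist BAM8-22 given at a near maximal EC90 to ECmax level; peak minus minimum fluorescence divided by baseline after agonist addition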
# HEK293 Ca flux: MrgX1 antagonist counter-screen hit in parental HEK293 cells; shares compounds with MrgX1 antag; fluorescence ratio F(max-min)/F0 at 10 µM; Fluo-4 calcium fluorescence, FDSS; 4,000 compounds, 2% hits;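 active means duplicate-averaged calcium fluorescence ratio at least three times the standard deviation of buffer wells, a nonspecific response in parental cells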
# HEK293 Ca counter: MrgX1 allosteric activator counter-screen hit in parental HEK293 cells; shares compounds with MrgX1 antag; parental HEK293 calcium flux, Fluo-4 fluorescence ratio; active compounds read high; fluorescence ratio F(max-min)/F0 at 10 µM; 4,000 compounds, 0.4% hits;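 active means calcium fluorescence ratio, averaged over duplicates, at least 3 SD of the buffer-well ratio, meaning a nonspecific response in receptor-free cells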;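 further: untransfected parental HEK293 lacking MrgX1 used as counterscreen for MrgX1 allosteric activators; fluorescence change taken during the second addition on a kinetic imager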
# HEK293 Ca cntr2: MrgX1 activator counter-screen hit in parental HEK293 cells. fluorescence ratio F(max-min)/F0 at 10 µM. shares compounds with MrgX1 antag. 4,000 compounds, 8.7% hits. Fluo-4 calcium fluorescence (FDSS); active compounds read high;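 active means calcium fluorescence ratio at least three times the spread of buffer wells, meaning a non-specific response in parental cells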
# Numbers without * were called inactive; i = inactive; . = no result shown. Compounds with a hit are over-represented: about 3.5% of the library has one in this group of screens.
SMILES,RGS4 act,MrgX1 PAM,MrgX1 antag,RGS4 block,MrgX1 agonist,MrgX1 ant reconf,HEK293 Ca flux,HEK293 Ca counter,HEK293 Ca cntr2
CC[n+]1c(C)sc2cc(C)ccc21,i,i,i,i,i,.,.,.,.
Cc1cc(-c2ccccc2)[nH]c(=O)c1S(=O)(=O)c1ccccc1,i,i,i,i,i,.,.,.,.
O=C(NCCc1ccccc1)C1CCN(C(=O)NCc2ccccc2)CC1,i,i,-11*,i,i,i,i,i,i
Cc1cc2ccccc2nc1SCC(=O)N1c2ccccc2CC1C (configuration not stated),i,i,i,i,i,.,.,.,.
COc1cccc(C(=O)NCc2cccnc2)c1,i,i,-5.5*,i,i,i,i,i,i
Cc1ccccc1C1C(C#N)=C2N=C(N)c3ccccc3N2C2=C1C(=O)CCC2 (configuration not stated),i,i,i,i,i,.,.,.,.
O=C(N/N=C/c1ccccc1Br)c1ccc(CSc2cccc3cccnc23)cc1,i,i,i,i,i,.,.,.,.
CC(C)c1ccc(NC2CCCN(C(=O)c3cnsn3)C2)cc1 (configuration not stated),i,i,-6.8*,i,i,i,i,i,i
COc1ccc(/C=C2\SC(c3ccc(C)cc3)=NC2=O)cc1OC,i,i,i,i,i,.,.,.,.
O=C(CNc1ccc(Cl)cc1)c1ccc(Br)cc1,i,i,i,i,i,.,.,.,.
O=C(NCc1ccc2c(c1)OCO2)c1ccc(NS(=O)(=O)c2ccc3c(c2)OCCO3)cc1,i,i,-6.9*,i,i,i,i,i,i
CCCn1ncc(CN2CCC(C(=O)Nc3cccc(-c4cccc(F)c4)c3)CC2)c1C,i,i,i,i,i,.,.,.,.
CCOC(=O)CN1C(=O)CN(c2ccc(C)cc2)C1=O,i,i,-5*,i,i,i,i,i,i
Cc1cc(C)n(CCCNC(=O)c2ccc3c(c2)NC(=O)CS3)n1,i,i,-8*,i,i,i,i,i,i
COc1ccc2[nH]c3c(c2c1)CCNC3C1CC=C(C)CC1 (configuration not stated),i,i,-8.9*,i,i,i,i,i,i
CC(NC(=O)COc1ccc(Br)cc1)C1CCCO1 (configuration not stated),i,i,i,i,i,.,.,.,.
O=C(NCc1ccccc1)c1ccc2c(=O)[nH]c3c(C(=O)NCC4CCCO4)sc(=S)n3c2c1 (configuration not stated),i,i,i,i,i,.,.,.,.
COc1ccc2oc(=O)cc(-c3cc4cccc(OC)c4o3)c2c1,i,i,i,i,i,.,.,.,.
O=C(Nc1ccc2c(c1)OC1(CCCC1)O2)C1CC1,i,i,-5.9*,i,i,i,i,i,i
COc1ccc(F)cc1S(=O)(=O)NCc1ccccc1,i,i,i,i,i,.,.,.,.
COc1ccc(OC)c(-n2c(SCC(N)=O)nnc2-c2c[nH]c3ccccc23)c1,i,i,-6.7*,i,i,i,i,i,i
